Measured values reported in ChEMBL document CHEMBL3826876, “Toward the Development of Specific G-Quadruplex Binders: Synthesis, Biophysical, and Biological Studies of New Hydrazone Derivatives” (J Med Chem, 2016).
pIC50: −log10 of the molar value. Active and inactive are the calls of the source. No cut-off for these calls is given here.

Columns and labels:
[1] = Effect on preformed synthetic c-MYC parallel G-quadruplex DNA topology in tris buffer after 10 mins by circular dichroism titration method
[2] = Binding affinity to 5'-FAM/3'-TAMRA labeled c-MYC G-quadruplex DNA (unknown origin) assessed as change in melting temperature at 4:1 ligand:DNA ratio in presence of 20 mM KCl buffer by FRET assay
Method in brief: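 FRET melting of FAM/TAMRA-labelled G4 oligos (400 nM, annealed 85 °C 10 min) with ligand at 4 equiv, same buffers as CD (20 mM KCl for c-kit2 and c-myc; 100 mM KCl for telomeric parallel form, annealed at high concentration). Excitation 450-495 nm, emission 515-545 nm, read every 0.5 °C over 30-100 °C; ΔTm by curve fit; duplicate runs averaged.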

U2OS [3] = test: Cytotoxicity against human U2OS cells assessed as cell killing after 24 hrs by MTT assay; format: functional, cell-based
Method in brief: (§1)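 U2OS and HCT116 in DMEM with 10% FBS, 1% L-glutamine, seeded at 40000 cells/ml; 24 h later exposed for 1 h or 24 h, then drug-free medium 1-2 days. MTT 1 h at 37 °C, DMSO solubilisation, absorbance 595 nm. IC50 by linear regression; two independent experiments in triplicate, mean ± SE.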

U2OS [4] = test: Stabilization of nuclear G-quadruplex DNA in human U2OS cells at 0.2 to 1 uM after 24 hrs by DAPI staining based immunofluorescence assay; format: cell-based
Method in brief: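 U2OS seeded at 100000 cells/ml, treated 24 h after seeding for 24 h; fixed methanol:acetic acid 3:1, 0.1% Triton X-100, 2% milk block. Stained with in-house His-purified BG4, anti-FLAG, Alexa 488 anti-rabbit; nuclei DAPI. Per-cell signal as corrected total cell fluorescence; Student's t test.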

[5] = Effect on synthetic c-KIT2 G-quadruplex DNA topology at 4 mol equiv by circular dichroism spectroscopic analysis
Method in brief: (§2)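 CD spectra at 20 °C, 230-360 nm, 3 scans averaged, baseline subtracted; 10 µM G4 or 15 µM duplex in potassium- or lithium-phosphate pH 7.0 buffers with 100 mM KCl (c-kit2, c-myc: 5 mM potassium phosphate, 20 mM KCl); ligand 4 molar equiv added to folded DNA from 6 mM DMSO stock.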

[6] = Effect on synthetic telomere 26 G-quadruplex DNA topology at 4 mol equiv by circular dichroism spectroscopic analysis; method in brief: as §2
[7] = Binding affinity to synthetic c-KIT1 G-quadruplex DNA assessed as change in melting temperature at 4 mol equiv in presence of 100 mM KCl buffer by circular dichroism spectroscopic analysis
Method in brief: (§3)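 CD melting, 20-100 °C at 1 °C/min, signal at 264 (parallel), 290 (antiparallel) or 280 nm (duplex). G4 DNA 10 µM or duplex 15 µM, folded by heating at 90 °C 5 min and slow cooling, in 10 mM potassium phosphate (c-kit1, Tel23, Tel26) or lithium phosphate (Tel23-p, ds12) pH 7.0 with 100 mM KCl. Ligand 4 equiv; Tm by curve fit, ΔTm vs DNA alone; duplicate average.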

[8] = Binding affinity to synthetic self-complementary DNA 12-mer duplex assessed as change in melting temperature at 4 mol equiv in presence of 100 mM KCl buffer by circular dichroism spectroscopic analysis; method in brief: as §3
U2OS [9] = test: Cytotoxicity against human U2OS cells assessed as cell killing after 1 hr by MTT assay; format: functional, cell-based; method in brief: as §1
[10] = Ratio of IC50 for human U2OS cells to stabilization of nuclear G-quadruplex DNA in human U2OS cells
[11] = Effect on synthetic c-KIT1 G-quadruplex DNA topology at 4 mol equiv by circular dichroism spectroscopic analysis; method in brief: as §2
[12] = Cytotoxicity against human HCT116 cells assessed as cell killing after 1 hr by MTT assay; format: functional, cell-based; details: HCT-116, 1 h; method in brief: as §1
[13] = Binding affinity to synthetic telomere 23 G-quadruplex DNA assessed as change in melting temperature at 4 mol equiv in presence of 100 mM KCl buffer by circular dichroism spectroscopic analysis; method in brief: as §3

- Activity [1]: inactive
- ΔTm [2]: > 20 °C
- Activity [5]: inactive
- Activity [6]: inactive
- ΔTm [7]: 2.7 °C
- ΔTm [8]: -0.8 °C
- Activity [11]: inactive
- ΔTm [13]: -2.4 °C
SMILES: Br.O=Cc1c(-c2ccccc2)nc2n1ccc1nc(-c3ccccc3)c(/C=N/NC3=NCCN3)n12
- pIC50 (U2OS [3]): 6.07
- Activity (U2OS [4]): Active
- pIC50 (U2OS [9]): 5.24
- Ratio [10]: 4
- pIC50 [12]: 5.38
